The source of these data is ChEMBL document CHEMBL2406979, “Antitumor activity of 2-hydroxycinnamaldehyde for human colon cancer cells through suppression of β-catenin signaling” (J Nat Prod, 2013).

Assay [1] has as its system HCT-116. Description: Antitumor activity against human HCT116 cells xenografted in BALB/c-nu mouse assessed as tumor growth inhibition at 20 mg/kg, ip administered 3 times per week for 4 weeks measured every 2 to 3 days during treatment relative to control. The format is functional. The following applies: HCT-116, ip, route intraperitoneal, read-out: TGI. The procedure, abridged:
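Female BALB/c-nu mice, 4−6 weeks old, acclimated one week, given 2 × 10^6 HCT116 cells sc in the flank. Dosing began near 100 mm3, about day 8; five mice per group. Dose in 0.5% Tween 80 in normal saline, 200 μL ip; controls got vehicle. Tumor volume by caliper = L × W × H/2. Study ended when control tumors averaged ~1300 mm3.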
On the technique in general: In xenograft studies the graft and the host belong to different species.

Assay [2] relates to HCT-116. Nature of the assay: Inhibition of Wnt/beta-catenin signaling pathway in human HCT116 cells assessed as downregulation of CMYC protein expression at 5 to 10 uM after 24 to 48 hrs by Western blot analysis. The format is cell-based. The procedure, abridged: (§1)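 HCT116 cells treated 24 or 48 h. Lysed in RIPA buffer; equal protein run on 8−13% SDS-PAGE, blotted to PVDF, probed for β-catenin, c-myc and cyclin D1, detected by ECL. β-Actin served as internal standard; four determinations.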
For orientation: Immunoblotting shows a protein as a band on a membrane.

For assay [3], the system named is Mus musculus. Description: In vivo inhibition of Wnt/beta-catenin signaling pathway in human HCT116 cells xenografted in BALB/c-nu mouse assessed as downregulation of PLAU mRNA expression at 10 to 20 mg/kg, ip administered 3 times per week measured after 4 weeks by real-time PCR analysis. The format is functional, organism-based. To be noted: HCT-116. The procedure, abridged:
(§2)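 Frozen tumors from ip-dosed HCT116 xenograft mice were extracted with TRI reagent and reverse-transcribed. SYBR Green real-time PCR run 40 cycles of 95/56/72 °C. Expression by 2^−ΔΔCT normalized to β-actin, relative to vehicle-treated controls; quadruplicate.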

For assay [4], the system named is HCT-116. Nature of the assay: Cytotoxicity against human HCT116 cells assessed as growth inhibition at 5 to 20 uM by SRB assay. The following applies: TDE = time-dependent effect. The format is functional, cell-based. The procedure, abridged: (§3)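 HCT116 cells seeded at 6 × 10^3/well and grown 24 h. Day-zero plates fixed; others exposed 24, 48 or 72 h. Fixed with 10% TCA, stained with 0.4% SRB in 1% acetic acid, dye taken up in 10 mM Tris pH 10.0, read at 515 nm. Proliferation % = (compound − day zero)/(control − day zero) × 100. IC50 by nonlinear regression; four determinations.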

Assay [5] relates to Mus musculus. Description: In vivo inhibition of Wnt/beta-catenin signaling pathway in human HCT116 cells xenografted in BALB/c-nu mouse assessed as downregulation of CMYC mRNA expression at 10 to 20 mg/kg, ip administered 3 times per week measured after 4 weeks by real-time PCR analysis. The following applies: HCT-116. The format is functional, organism-based. The procedure, abridged:
as §2

For assay [6], the system named is Mus musculus. Description: In vivo inhibition of Wnt/beta-catenin signaling pathway in human HCT116 cells xenografted in BALB/c-nu mouse assessed as downregulation of CCND1 mRNA expression at 10 to 20 mg/kg, ip administered 3 times per week measured after 4 weeks by real-time PCR analysis. The format is functional, organism-based. The following applies: HCT-116. The procedure, abridged:
as §2

Assay [7] has as its system HCT-116. Nature of the assay: Inhibition of Wnt/beta-catenin signaling pathway in human HCT116 cells assessed as downregulation of CCND1 mRNA expression at 5 to 10 uM after 12 hrs by real-time PCR analysis. The format is cell-based. The procedure, abridged:
(§4)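 HCT116 cells treated 12 h. Total RNA by TRI reagent, reverse-transcribed, SYBR Green real-time PCR: 40 cycles of 95 °C 20 s, 56 °C 20 s, 72 °C 30 s. Fold change by 2^−ΔΔCT normalized to β-actin, relative to untreated control; quadruplicate.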
In general terms: Real-time PCR tracks product formation cycle by cycle.

For assay [8], the system named is HCT-116. Description: Inhibition of Wnt/beta-catenin signaling pathway in human HCT116 cells assessed as downregulation of CMYC mRNA expression at 5 to 10 uM after 12 hrs by real-time PCR analysis. The format is cell-based. The procedure, abridged: as §4
The test system of assay [9] is Mus musculus. Nature of the assay: In vivo inhibition of Wnt/beta-catenin signaling pathway in human HCT116 cells xenografted in BALB/c-nu mouse assessed as downregulation of beta-catenin expression at 10 to 20 mg/kg, ip administered 3 times per week measured after 4 weeks by hematoxylin staining-based inverted phase-contrast microscopic analysis. The format is functional, organism-based. To be noted: HCT-116.

Assay [10] has as its system HCT-116. Nature of the assay: Inhibition of Wnt/beta-catenin signaling pathway in human HCT116 cells assessed as downregulation of total beta-catenin protein expression at 5 to 10 uM after 24 to 48 hrs by Western blot analysis. The format is cell-based. The procedure, abridged:
as §1

The subject of assay [11] is HEK293. Nature of the assay: Inhibition of Wnt/beta-catenin (unknown origin) signaling pathway expressed in HEK293 cells assessed as inhibition of TCF4 transcriptional activity at 5 to 40 uM after 24 hrs by FOPflash reporter gene assay. The format is cell-based. To be noted: Homo sapiens. The procedure, abridged: (§5)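 HEK293 cells seeded at 1.5 × 10^4/well. After 24 h, lipofected with 0.1 μg TOPflash or FOPflash, 0.005 μg Renilla, 0.02 μg β-catenin and 0.004 μg TCF4 vectors. Treated 24 h after transfection for 24 h. Dual luciferase read-out, firefly normalized to Renilla, relative to vehicle; triplicate.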

Assay [12] relates to HCT-116. Description: Cytotoxicity against human HCT116 cells assessed as growth inhibition after 24 hrs by SRB assay. The format is functional, cell-based. To be noted: HCT-116, 24 h. The procedure, abridged:
as §3

The test system of assay [13] is HCT-116. Nature of the assay: Cytotoxicity against human HCT116 cells assessed as growth inhibition after 72 hrs by SRB assay. The following applies: HCT-116, 72 h. The format is functional, cell-based. The procedure, abridged:
as §3

The subject of assay [14] is Mus musculus. Nature of the assay: In vivo inhibition of Wnt/beta-catenin signaling pathway in human HCT116 cells xenografted in BALB/c-nu mouse assessed as downregulation of cyclin D1 expression at 10 to 20 mg/kg, ip administered 3 times per week measured after 4 weeks by hematoxylin staining-based inverted phase-contrast microscopic analysis. The format is functional, organism-based. The following applies: HCT-116.

In assay [15] the test system is Mus musculus. Description: In vivo inhibition of Wnt/beta-catenin signaling pathway in human HCT116 cells xenografted in BALB/c-nu mouse assessed as downregulation of CCND1 protein expression at 10 to 20 mg/kg, ip administered 3 times per week measured after 4 weeks by Western blot analysis. The format is functional, organism-based. To be noted: HCT-116. The procedure, abridged: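 Part of each frozen xenograft tumor was thawed on ice and hand-homogenized in Complete Lysis Buffer. Protein was quantified and aliquots stored at −80 °C. Western blot: SDS-PAGE, PVDF transfer, ECL detection, compared with vehicle-treated tumors.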

The subject of assay [16] is HEK293. Nature of the assay: Inhibition of Wnt/beta-catenin (unknown origin) signaling pathway expressed in HEK293 cells assessed as inhibition of TCF4 transcriptional activity after 24 hrs by TOPflash reporter gene assay. The format is cell-based. To be noted: Homo sapiens. The procedure, abridged: as §5
The subject of assay [17] is HCT-116. Nature of the assay: Inhibition of Wnt/beta-catenin signaling pathway in human HCT116 cells assessed as downregulation of NKD1 mRNA expression at 5 to 10 uM after 12 hrs by real-time PCR analysis. The format is cell-based. The procedure, abridged:
as §4

Activity calls are given as the source filed them. No cut-off for these calls is given here.

What is called IC50 is the point on the concentration scale where inhibition reaches its midpoint. In the case of `O=C/C=C/c1ccccc1O` [2-HYDROXYCINNAMALDEHYDE], in the assay with HCT-116 [1], the inhibition in vivo at 20 mg/kg was found to be 69%. Besides, the inhibition entry with HCT-116 [2], in the assay with Mus musculus [3], in the assay on Mus musculus [5], in the assay on Mus musculus [6], with HCT-116 [7] and in the assay with HCT-116 [8] was “Active” in each case. Besides, the inhibition result in the assay on Mus musculus [9], in the assay with HCT-116 [10], in the assay on Mus musculus [14], in the assay with Mus musculus [15] and in the assay with HCT-116 [17] was “Active” each time. In the assay with HCT-116 [4], the Activity entry is “tde”. For the same compound, the inhibition result with HEK293 [11] was “inactive”. Further, the IC50 was determined as 8.14 µM with HCT-116 [12] and 6.17 µM in the assay with HCT-116 [13]. Besides, the inhibition result with HEK293 [16] was “Dose-dependent effect”.
